Measurements from ChEMBL document CHEMBL1921796, “Synthesis of 6-(het) ary Xylocydine analogues and evaluating their inhibitory activities of CDK1 and CDK2 in vitro” (Bioorg Med Chem, 2011).

How the values were obtained:
[1] = target: Cyclin-dependent kinase 2/cyclin A (Homo sapiens, UniProt P24941+P20248+P78396); experiment: (§1) Inhibition of CDK2/Cyclin A2 in human HeLa cell extracts using histone H1 as substrate preincubated for 30 mins before substrate addition measured after 15 mins by autoradiography; type: protein-complex assay; details: hela
Outline: (§2)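 CDK2 immunoprecipitated (6 h, 4 °C) from 200 µg extract of HeLa cells seeded 24 h and then given 50 µg/ml etoposide in DMEM with 5% newborn calf serum for 12 h. After washing, kinase preincubated 30 min with 0–200 µM inhibitor.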

[2] = target: Cyclin-dependent kinase 1/cyclin B1 (Homo sapiens, UniProt P06493+P14635); experiment: (§3) Inhibition of CDK1/Cyclin B in human HeLa cell extracts using histone H1 as substrate preincubated for 30 mins before substrate addition measured after 15 mins by autoradiography; type: protein-complex assay; details: hela
Chain of Cyclin-dependent kinase 1/cyclin B1 (Homo sapiens, UniProt P06493+P14635) (P06493 whole entry): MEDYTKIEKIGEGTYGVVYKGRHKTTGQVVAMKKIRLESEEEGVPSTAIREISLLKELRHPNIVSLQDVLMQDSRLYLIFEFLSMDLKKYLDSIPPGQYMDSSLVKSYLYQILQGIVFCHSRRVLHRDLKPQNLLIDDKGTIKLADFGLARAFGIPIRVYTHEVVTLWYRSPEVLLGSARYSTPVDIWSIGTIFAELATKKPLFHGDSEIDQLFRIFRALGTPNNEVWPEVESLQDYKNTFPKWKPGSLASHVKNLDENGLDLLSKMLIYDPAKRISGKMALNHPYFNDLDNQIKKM
Chain of Cyclin-dependent kinase 1/cyclin B1 (Homo sapiens, UniProt P06493+P14635) (P14635 whole entry): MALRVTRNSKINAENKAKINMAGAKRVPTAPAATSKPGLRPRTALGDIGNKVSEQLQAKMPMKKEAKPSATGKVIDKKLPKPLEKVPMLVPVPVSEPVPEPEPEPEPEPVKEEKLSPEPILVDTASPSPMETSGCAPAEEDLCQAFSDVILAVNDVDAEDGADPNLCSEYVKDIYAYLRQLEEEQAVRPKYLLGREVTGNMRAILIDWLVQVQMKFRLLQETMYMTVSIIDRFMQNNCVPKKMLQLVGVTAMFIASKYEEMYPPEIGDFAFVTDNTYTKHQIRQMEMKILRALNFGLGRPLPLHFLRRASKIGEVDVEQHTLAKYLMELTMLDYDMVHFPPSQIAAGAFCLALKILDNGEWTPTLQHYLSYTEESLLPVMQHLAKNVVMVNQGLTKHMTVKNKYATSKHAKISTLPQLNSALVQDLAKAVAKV
Outline: (§4)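 HeLa cells seeded for 24 h, then given 80 nM paclitaxel in DMEM with 5% newborn calf serum for 12 h. 200 µg extract immunoprecipitated with anti-CDK1 antibody, 6 h at 4 °C, and washed.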

HeLa [3] = experiment: Cell cycle arrest in human HeLa cells assessed as accumulation at G2 phase at 6.25 uM after 72 hrs by DAPI staining-based FACS analysis (reference value: 13.73%); type: functional
[4] = target: Cyclin-dependent kinase 2/cyclin A (Homo sapiens, UniProt P24941); experiment: as §1; type: protein-complex assay; outline: as §2
HeLa [5] = experiment: Cell cycle arrest in human HeLa cells assessed as accumulation at G1/S phase at 12.5 uM after 72 hrs by DAPI staining-based FACS analysis (reference value: 86.27%); type: functional
HeLa [6] = experiment: Cell cycle arrest in human HeLa cells assessed as accumulation at G1/S phase at 6.25 uM after 72 hrs by DAPI staining-based FACS analysis (reference value: 86.27%); type: functional
HeLa [7] = experiment: Cell cycle arrest in human HeLa cells assessed as accumulation at G2 phase at 12.5 uM after 72 hrs by DAPI staining-based FACS analysis (reference value: 13.73%); type: functional
[8] = target: Cyclin-dependent kinase 1/cyclin B1 (Homo sapiens, UniProt P06493); experiment: as §3; type: protein-complex assay; outline: as §4
Chain of Cyclin-dependent kinase 1/cyclin B1 (Homo sapiens, UniProt P06493) (P06493 whole entry): as the sequence (P06493 whole entry) above
Chain of Cyclin-dependent kinase 1/cyclin B1 (Homo sapiens, UniProt P06493) (P14635 whole entry, further chain): as the sequence (P14635 whole entry) above

## COc1ccc(-c2c(C(N)=O)c3c(N)ncnc3n2[C@H]2O[C@@H](CO)[C@@H](O)[C@@H]2O)cc1
[1]
  IC50: Not Active
[2]
  IC50: Not Active

## N#Cc1c(Br)n([C@H]2O[C@@H](CO)[C@@H](O)[C@@H]2O)c2ncnc(N)c12
[1]
  IC50: Not Active
[2]
  IC50: Not Active

## Cc1ccc(-c2c(C#N)c3c(N)ncnc3n2[C@H]2O[C@@H](CO)[C@@H](O)[C@@H]2O)cc1
[1]
  IC50: Not Active
[2]
  IC50: Not Active

## COc1ccc(-c2c(C#N)c3c(N)ncnc3n2[C@H]2O[C@@H](CO)[C@@H](O)[C@@H]2O)cc1
[1]
  IC50: Not Active
[2]
  IC50: Not Active

## COc1cccc(-c2c(C#N)c3c(N)ncnc3n2[C@H]2O[C@@H](CO)[C@@H](O)[C@@H]2O)c1
[1]
  IC50: Not Active
[2]
  IC50: Not Active

## CC(C)(C)c1ccc(-c2c(C#N)c3c(N)ncnc3n2[C@H]2O[C@@H](CO)[C@@H](O)[C@@H]2O)cc1
[1]
  IC50: Not Active
[2]
  IC50: Not Active

## N#Cc1c(-c2ccc(Br)cc2)n([C@H]2O[C@@H](CO)[C@@H](O)[C@@H]2O)c2ncnc(N)c12
[1]
  IC50: Not Active
[2]
  IC50: Not Active

## N#Cc1c(-c2cccc(Br)c2)n([C@H]2O[C@@H](CO)[C@@H](O)[C@@H]2O)c2ncnc(N)c12
[1]
  IC50: Not Active
[2]
  IC50: Not Active

## N#Cc1c(-c2ccc[nH]2)n([C@H]2O[C@@H](CO)[C@@H](O)[C@@H]2O)c2ncnc(N)c12
[1]
  IC50: Not Active
[2]
  IC50: Not Active

## N#Cc1c(-c2cccs2)n([C@H]2O[C@@H](CO)[C@@H](O)[C@@H]2O)c2ncnc(N)c12
HeLa [3]
  Activity: 3.7%
[4]
  IC50: 4.6 µM
HeLa [5]
  Activity: 99.87%
HeLa [6]
  Activity: 96.3%
HeLa [7]
  Activity: 0.13%
[8]
  IC50: > 100 µM

## N#Cc1c(-c2ccco2)n([C@H]2O[C@@H](CO)[C@@H](O)[C@@H]2O)c2ncnc(N)c12
HeLa [3]
  Activity: 14.87%
[4]
  IC50: 4.8 µM
HeLa [5]
  Activity: 92.74%
HeLa [6]
  Activity: 85.13%
HeLa [7]
  Activity: 7.26%
[8]
  IC50: > 100 µM

## N#Cc1c(-c2ccc(Br)s2)n([C@H]2O[C@@H](CO)[C@@H](O)[C@@H]2O)c2ncnc(N)c12
HeLa [3]
  Activity: 13.17%
[4]
  IC50: 55 µM
HeLa [5]
  Activity: 99.79%
HeLa [6]
  Activity: 86.83%
HeLa [7]
  Activity: 0.22%
[8]
  IC50: > 100 µM

## Cc1ccc(-c2c(C(N)=O)c3c(N)ncnc3n2[C@H]2O[C@@H](CO)[C@@H](O)[C@@H]2O)cc1
[1]
  IC50: Not Active
[2]
  IC50: Not Active

## COc1cccc(-c2c(C(N)=O)c3c(N)ncnc3n2[C@H]2O[C@@H](CO)[C@@H](O)[C@@H]2O)c1
[1]
  IC50: Not Active
[2]
  IC50: Not Active

## CC(C)(C)c1ccc(-c2c(C(N)=O)c3c(N)ncnc3n2[C@H]2O[C@@H](CO)[C@@H](O)[C@@H]2O)cc1
[1]
  IC50: Not Active
[2]
  IC50: Not Active

## NC(=O)c1c(-c2ccc(Br)cc2)n([C@H]2O[C@@H](CO)[C@@H](O)[C@@H]2O)c2ncnc(N)c12
[1]
  IC50: Not Active
[2]
  IC50: Not Active

## NC(=O)c1c(-c2cccc(Br)c2)n([C@H]2O[C@@H](CO)[C@@H](O)[C@@H]2O)c2ncnc(N)c12
[1]
  IC50: Not Active
[2]
  IC50: Not Active

## NC(=O)c1c(-c2ccc[nH]2)n([C@H]2O[C@@H](CO)[C@@H](O)[C@@H]2O)c2ncnc(N)c12
[1]
  IC50: Not Active
[2]
  IC50: Not Active

## NC(=O)c1c(-c2cccs2)n([C@H]2O[C@@H](CO)[C@@H](O)[C@@H]2O)c2ncnc(N)c12
[1]
  IC50: Not Active
[2]
  IC50: Not Active

## NC(=O)c1c(-c2ccco2)n([C@H]2O[C@@H](CO)[C@@H](O)[C@@H]2O)c2ncnc(N)c12
[1]
  IC50: Not Active
[2]
  IC50: Not Active

## NC(=O)c1c(-c2ccc(Br)s2)n([C@H]2O[C@@H](CO)[C@@H](O)[C@@H]2O)c2ncnc(N)c12
[1]
  IC50: Not Active
[2]
  IC50: Not Active

## NC(=O)c1c(Br)n([C@H]2O[C@@H](CO)[C@@H](O)[C@@H]2O)c2ncnc(N)c12 [XYLOCYDINE]
[4]
  IC50: 0.061 µM
[8]
  IC50: 0.0014 µM
